# Results from ChEMBL document CHEMBL5724801, “EUbOPEN Chemogenomics Library - Multiplex” (2024).
# “And” between values parts separate entries of the source, which are not always exact repeats. Equal values may be shown once.
# Tested on: HEK-293T
# Assay: Multiplex assay against HEK293T
# Type: toxicity, cell-based
# Settings: human
# Procedure, shortened: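 Phenotypes for tubulin, mitochondrial mass and membrane permeability are expressed as per cents of healthy-nucleus cells. Cells were stained live at seeding with Hoechst33342, BioTracker Green Microtubule Cytoskeleton Dye, MitoTracker Red and Annexin V Alexa Fluor 680, then imaged after compound addition on a CQ1 microscope at 37°C and 5% CO2. Machine-learning gating in CellPathfinder separated Hoechst high-intensity objects from normal cells, divided normal cells by nuclear state (healthy, pyknosed, fragmented) and divided pyknosed cells into mitotic or apoptotic.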
# [1] = 12 h, 1 µM, compound concentration 1 uM
# [2] = 12 h, 10 µM, compound concentration 10 uM
# [3] = 24 h, 1 µM, compound concentration 1 uM
# [4] = 24 h, 10 µM, compound concentration 10 uM
# [5] = 48 h, 1 µM, compound concentration 1 uM
# [6] = 48 h, 10 µM, compound concentration 10 uM
smiles,measurement,setting,value
COc1cc(/C=C(\C#N)C(=O)Nc2nnc(C(F)(F)F)s2)ccc1OCc1ccc(C(F)(F)F)cc1C(F)(F)F,Population Apoptotic (%),[1],10% and 12.9%
same,Population Fragmented Nuclei (%),[1],2.37% and 4.7%
same,Population Hoechst High Intensity Objects (%),[1],0.67% and 0%
same,Population Membrane Permeable-Phenotype (%),[1],0%
same,Population Mitochondria Different-Phenotype (%),[1],45.57% and 22.22%
same,Population Mitotic Cells (%),[1],90% and 87.1%
same,Population Normal (%),[1],99.33% and 100%
same,Population Pyknosed Nuclei (%),[1],44.07% and 83.22%
same,Total Cell Count,[1],297 and 149
same,Population Apoptotic (%),[2],7.56% and 15.32%
same,Population Fragmented Nuclei (%),[2],3.37% and 4.96%
same,Population Hoechst High Intensity Objects (%),[2],0%
same,Population Membrane Permeable-Phenotype (%),[2],0%
same,Population Mitochondria Different-Phenotype (%),[2],33.93% and 13.04%
same,Population Mitotic Cells (%),[2],92.44% and 84.68%
same,Population Normal (%),[2],100%
same,Population Pyknosed Nuclei (%),[2],40.07% and 78.72%
same,Total Cell Count,[2],297 and 141
same,Population Apoptotic (%),[3],13% and 14.66%
same,Population Fragmented Nuclei (%),[3],1.79% and 2.79%
same,Population Healthy Nuclei (%),[3],75.89% and 32.4%
same,Population Hoechst High Intensity Objects (%),[3],0.22% and 0%
same,Population Membrane Permeable-Phenotype (%),[3],1.18% and 0%
same,Population Mitochondria Different-Phenotype (%),[3],13.82% and 22.41%
same,Population Mitotic Cells (%),[3],87% and 85.34%
same,Population Normal (%),[3],99.78% and 100%
same,Population Pyknosed Nuclei (%),[3],22.32% and 64.8%
same,Population Tubulin-Different-Phenotype (%),[3],11.47% and 13.79%
same,Total Cell Count,[3],449 and 179
same,Population Apoptotic (%),[4],11.22% and 19.54%
same,Population Fragmented Nuclei (%),[4],0.62% and 1.78%
same,Population Healthy Nuclei (%),[4],79% and 46.75%
same,Population Hoechst High Intensity Objects (%),[4],0% and 0.59%
same,Population Membrane Permeable-Phenotype (%),[4],0.79% and 1.27%
same,Population Mitotic Cells (%),[4],88.78% and 80.46%
same,Population Normal (%),[4],100% and 99.41%
same,Population Pyknosed Nuclei (%),[4],20.37% and 51.48%
same,Population Tubulin-Different-Phenotype (%),[4],9.47% and 5.06%
same,Total Cell Count,[4],481 and 170
same,Population Apoptotic (%),[5],10.37% and 13.92%
same,Population Fragmented Nuclei (%),[5],1.93% and 3.61%
same,Population Healthy Nuclei (%),[5],85.65% and 55.67%
same,Population Hoechst High Intensity Objects (%),[5],0.09% and 1.52%
same,Population Membrane Permeable-Phenotype (%),[5],4.73% and 1.85%
same,Population Mitochondria Different-Phenotype (%),[5],13.1% and 24.07%
same,Population Mitotic Cells (%),[5],89.63% and 86.08%
same,Population Normal (%),[5],99.91% and 98.48%
same,Population Fragmented Nuclei (%),[6],1.97% and 2.88%
same,Population Healthy Nuclei (%),[6],88.86% and 79.5%
same,Population Hoechst High Intensity Objects (%),[6],0% and 2.11%
same,Population Membrane Permeable-Phenotype (%),[6],4.71% and 1.81%
same,Population Mitochondria Different-Phenotype (%),[6],9.16% and 21.72%
same,Population Mitotic Cells (%),[6],88.79% and 63.27%
same,Population Normal (%),[6],100% and 97.89%
same,Population Pyknosed Nuclei (%),[6],9.16% and 17.63%
Nc1nccc(-c2ccn3c(N)nccc23)n1,Population Apoptotic (%),[1],15.46% and 10.1%
same,Population Fragmented Nuclei (%),[1],3.18% and 4.55%
same,Population Healthy Nuclei (%),[1],68.79% and 31.17%
same,Population Hoechst High Intensity Objects (%),[1],0%
same,Population Membrane Permeable-Phenotype (%),[1],0.42% and 2.08%
same,Population Mitochondria Different-Phenotype (%),[1],32.35% and 27.08%
same,Population Mitotic Cells (%),[1],84.54% and 89.9%
same,Population Normal (%),[1],100%
same,Population Pyknosed Nuclei (%),[1],28.03% and 64.29%
same,Total Cell Count,[1],346 and 154
same,Population Apoptotic (%),[2],15.73% and 12.77%
same,Population Fragmented Nuclei (%),[2],2.41% and 4.48%
same,Population Healthy Nuclei (%),[2],66.9% and 25.37%
same,Population Hoechst High Intensity Objects (%),[2],0.34% and 0%
same,Population Membrane Permeable-Phenotype (%),[2],1.03% and 0%
same,Population Mitochondria Different-Phenotype (%),[2],38.66% and 17.65%
same,Population Mitotic Cells (%),[2],84.27% and 87.23%
same,Population Normal (%),[2],99.66% and 100%
same,Population Pyknosed Nuclei (%),[2],30.69% and 70.15%
same,Total Cell Count,[2],291 and 134
same,Population Apoptotic (%),[3],20.19% and 15.91%
same,Population Fragmented Nuclei (%),[3],1.49% and 2.84%
same,Population Healthy Nuclei (%),[3],76.43% and 34.75%
same,Population Hoechst High Intensity Objects (%),[3],0% and 2.08%
same,Population Membrane Permeable-Phenotype (%),[3],1.11% and 4.08%
same,Population Mitochondria Different-Phenotype (%),[3],17.78% and 20.41%
same,Population Mitotic Cells (%),[3],79.81% and 84.09%
same,Population Normal (%),[3],100% and 97.92%
same,Population Pyknosed Nuclei (%),[3],22.08% and 62.41%
same,Population Tubulin-Different-Phenotype (%),[3],14.44% and 12.24%
same,Population Apoptotic (%),[4],20.31% and 14.47%
same,Population Fragmented Nuclei (%),[4],1.23% and 6.87%
same,Population Healthy Nuclei (%),[4],79.14% and 35.11%
same,Population Hoechst High Intensity Objects (%),[4],0.61% and 0%
same,Population Membrane Permeable-Phenotype (%),[4],0% and 2.17%
same,Population Mitochondria Different-Phenotype (%),[4],20.93% and 19.57%
same,Population Mitotic Cells (%),[4],79.69% and 85.53%
same,Population Normal (%),[4],99.39% and 100%
same,Population Pyknosed Nuclei (%),[4],19.63% and 58.02%
same,Population Tubulin-Different-Phenotype (%),[4],11.63% and 8.7%
same,Total Cell Count,[4],328 and 131
same,Population Apoptotic (%),[5],8% and 18.75%
same,Population Fragmented Nuclei (%),[5],5.17% and 4.03%
same,Population Healthy Nuclei (%),[5],89.44% and 63.76%
same,Population Hoechst High Intensity Objects (%),[5],0.11% and 0.67%
same,Population Membrane Permeable-Phenotype (%),[5],5.66% and 3.16%
same,Population Mitochondria Different-Phenotype (%),[5],18.92% and 21.05%
same,Population Mitotic Cells (%),[5],92% and 81.25%
same,Population Normal (%),[5],99.89% and 99.33%
same,Population Apoptotic (%),[6],20% and 39.39%
same,Population Fragmented Nuclei (%),[6],5.81% and 7.8%
same,Population Healthy Nuclei (%),[6],85.77% and 68.79%
same,Population Hoechst High Intensity Objects (%),[6],0.37% and 1.4%
same,Population Membrane Permeable-Phenotype (%),[6],1.31% and 2.06%
same,Population Mitochondria Different-Phenotype (%),[6],36.24% and 23.71%
same,Population Mitotic Cells (%),[6],80% and 60.61%
same,Population Normal (%),[6],99.63% and 98.6%
same,Population Pyknosed Nuclei (%),[6],8.43% and 23.4%
CC(C)(O)c1cnc(N2C[C@@]3(CCC[C@](C)(Cn4cnc5ccc(C#N)cc54)C3)OC2=O)cn1 [GSK2798745],Population Apoptotic (%),[1],8.76% and 9.45%
same,Population Fragmented Nuclei (%),[1],1.42% and 8.48%
same,Population Hoechst High Intensity Objects (%),[1],0%
same,Population Membrane Permeable-Phenotype (%),[1],0% and 4.17%
same,Population Mitochondria Different-Phenotype (%),[1],40% and 37.5%
same,Population Mitotic Cells (%),[1],91.24% and 90.55%
same,Population Normal (%),[1],100%
same,Population Pyknosed Nuclei (%),[1],38.92% and 76.97%
same,Total Cell Count,[1],352 and 165
same,Population Apoptotic (%),[2],8.93% and 6.72%
same,Population Fragmented Nuclei (%),[2],1.58% and 0.69%
same,Population Healthy Nuclei (%),[2],45.43% and 17.24%
same,Population Hoechst High Intensity Objects (%),[2],0.63% and 0%
same,Population Membrane Permeable-Phenotype (%),[2],0%
same,Population Mitochondria Different-Phenotype (%),[2],36.11% and 20%
same,Population Mitotic Cells (%),[2],91.07% and 93.28%
same,Population Normal (%),[2],99.37% and 100%
same,Population Pyknosed Nuclei (%),[2],53% and 82.07%
same,Population Tubulin-Different-Phenotype (%),[2],24.31% and 48%
same,Total Cell Count,[2],319 and 145
same,Population Apoptotic (%),[3],18.02% and 17.31%
same,Population Fragmented Nuclei (%),[3],0.94% and 3.7%
same,Population Healthy Nuclei (%),[3],78.24% and 32.1%
same,Population Hoechst High Intensity Objects (%),[3],0%
same,Population Membrane Permeable-Phenotype (%),[3],2.88% and 0%
same,Population Mitochondria Different-Phenotype (%),[3],16.31% and 11.54%
same,Population Mitotic Cells (%),[3],81.98% and 82.69%
same,Population Normal (%),[3],100%
same,Population Tubulin-Different-Phenotype (%),[3],16.79% and 7.69%
same,Population Apoptotic (%),[4],17.91% and 14.14%
same,Population Fragmented Nuclei (%),[4],2.04% and 1.31%
same,Population Healthy Nuclei (%),[4],63.87% and 33.99%
same,Population Hoechst High Intensity Objects (%),[4],0%
same,Population Membrane Permeable-Phenotype (%),[4],0.8% and 0%
same,Population Mitochondria Different-Phenotype (%),[4],27.09% and 9.62%
same,Population Mitotic Cells (%),[4],82.09% and 85.86%
same,Population Normal (%),[4],100%
same,Population Pyknosed Nuclei (%),[4],34.1% and 64.71%
same,Population Tubulin-Different-Phenotype (%),[4],37.85% and 13.46%
same,Total Cell Count,[4],393 and 153
same,Population Fragmented Nuclei (%),[5],2.32% and 3.45%
same,Population Healthy Nuclei (%),[5],86.2% and 69.4%
same,Population Hoechst High Intensity Objects (%),[5],0% and 1.28%
same,Population Membrane Permeable-Phenotype (%),[5],5.88% and 4.97%
same,Population Mitochondria Different-Phenotype (%),[5],16.75% and 31.68%
same,Population Mitotic Cells (%),[5],97.55% and 73.02%
same,Population Normal (%),[5],100% and 98.72%
same,Population Pyknosed Nuclei (%),[5],11.48% and 27.16%
same,Population Apoptotic (%),[6],12.84% and 15.85%
same,Population Fragmented Nuclei (%),[6],2.45% and 0.91%
same,Population Healthy Nuclei (%),[6],82.72% and 61.64%
same,Population Hoechst High Intensity Objects (%),[6],0.14% and 0%
same,Population Membrane Permeable-Phenotype (%),[6],8.39% and 0.74%
same,Population Mitochondria Different-Phenotype (%),[6],44.41% and 40%
same,Population Mitotic Cells (%),[6],87.16% and 84.15%
same,Population Normal (%),[6],99.86% and 100%
same,Population Pyknosed Nuclei (%),[6],14.83% and 37.44%
